ChEMBL document CHEMBL4257585, “Structure-Activity Relationships of Photoswitchable Diarylethene-Based β-Hairpin Peptides as Membranolytic Antimicrobial and Anticancer Agents” (J Med Chem, 2018)
≈ marks a conversion by molar mass, not a printed value. Non-standard residues stand in square brackets, D forms with d. Residues, ends and D or L forms follow the SMILES beside them. Orn = NCCC[C@H](N)C(=O)O

What was measured:
Bacillus subtilis = assay: Antimicrobial activity against Bacillus subtilis DSM 347 after 22 hrs by resazurin dye based spectrophotometry; type: functional; conditions: DSM 347, 22 h
In short: (§1)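 2-fold broth microdilution in Mueller–Hinton medium; peptide stocks 1024 μg/mL in 50% ethanol. Exponential-phase cultures diluted to OD550 0.2, then 1:100 (B. subtilis) or 1:1000 (E. coli), giving 5 × 10^5 CFU/mL per well. Incubated 22 h, 37 °C, static; then resazurin (0.2 mg/mL solution) added for 2 h at 37 °C, read visually and spectrophotometrically. Tested in both photoforms.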

Escherichia coli = assay: Antimicrobial activity against Escherichia coli DSM 1103 after 22 hrs by resazurin dye based spectrophotometry; type: functional; conditions: DSM 1103, 22 h; in short: as §1
HeLa = assay: Cytotoxicity against human HeLa cells assessed as reduction in cell viability after 24 hrs by MTT assay; type: functional, cell-based
In short: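 HeLa cells seeded at about 5 × 10^4 cells/mL in DMEM with 10% FBS, 2 mM glutamine, gentamicin; 24 h adaptation (37 °C, 5% CO2), then 24 h peptide exposure. MTT 4 h, formazan in DMSO read at 570 nm. 2-fold series 256–0.5 (open) or 512–1 μg/mL (closed), four repetitions; IC50 extrapolated from killing curves. Closed form handled in dim light.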

[1] = Hemolytic activity against human RBC assessed as hemolysis after 30 mins by colorimetric method; type: ADME, cell-based, Erythrocyte; conditions: human red blood cells (erythrocytes)
In short: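 Human erythrocytes washed twice in isotonic 172 mM Tris-HCl, pH 7.6; peptides dissolved in DMSO, diluted in buffer, two independent 10-step 2-fold series from 256 or 192 μg/mL. HC50 extrapolated as 50% hemolysis concentration.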

[2] = Therapeutic index, ratio of HC50 for human RBC to MIC for Bacillus subtilis DSM 347; type: toxicity; conditions: human red blood cells versus Bacillus subtilis DSM 347
In short: (§2)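 Ratio of HC50 (RBC) to HeLa IC50 or to MIC against B. subtilis or E. coli; values measured in mg/mL and recalculated to μM, 2-fold dilution without curve fitting, accuracy within a factor of 2.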

[3] = Selective ratio of HC50 for human RBC to IC50 for human HeLa cells; type: toxicity; conditions: human red blood cells versus HeLa cells; in short: as §2
[4] = Therapeutic index, ratio of HC50 for human RBC to MIC for Escherichia coli DSM 1103; type: toxicity; conditions: human red blood cells versus Escherichia coli DSM 1103; in short: as §2

| SMILES | MIC (Bacillus subtilis) | MIC (Escherichia coli) | IC50 (HeLa) | HC50 at 0.5 h [1] | selectivity ratio [2] | selectivity ratio [3] | selectivity ratio [4] |
| --- | --- | --- | --- | --- | --- | --- | --- |
| CC[C@H](C)[C@@H]1NC(=O)c2cc(c(C)s2)C2=C(CCC2)c2cc(sc2C)C(=O)[C@H]2CCCN2C(=O)[C@H]([C@@H](C)CC)NC(=O)[C@H](CCCN)NC(=O)[C@H](CC(C)C)NC(=O)[C@H](CC(C)C)N(C)C(=O)[C@@H](Cc2ccccc2)NC(=O)[C@H]([C@@H](C)CC)NC(=O)[C@H](CCCN)NC1=O | 2 µM (≈ 2.68 µg/mL) | 96 µM (≈ 129 µg/mL) | 3 µM | 3 µM | 1.5 | 1 |  |
| Cc1sc2cc1C1=C(CCC1)c1cc(sc1C)C(=O)[C@H]1CCCN1C(=O)[C@H](C(C)C)NC(=O)[C@H](CCCN)NC(=O)[C@H]([C@H](O)C(C)C)NC(=O)[C@@H]1CCCN1C(=O)[C@@H](Cc1ccccc1)NC(=O)[C@H](C(C)C)NC(=O)[C@H](CCCN)NC(=O)[C@H]([C@H](O)C(C)C)NC2=O | 3 µM (≈ 3.94 µg/mL) | 98 µM (≈ 129 µg/mL) | 61 µM | 160 µM | 53.3 | 2.6 | 1.6 |
| CCCCN1C(=O)[C@@H](Cc2ccccc2)NC(=O)[C@H](CC(C)C)NC(=O)[C@H](CCCN)NC(=O)[C@H]([C@@H](C)CC)NC(=O)C2=CC3=C4CCCC4=C4C=C(S[C@]4(C)[C@@]3(C)S2)C(=O)[C@H]2CCCN2C(=O)[C@H](CC(C)C)NC(=O)[C@H](CCCN)NC(=O)[C@H]([C@@H](C)CC)NC(=O)[C@@H]1CC(C)C | 1 µM (≈ 1.38 µg/mL) | 186 µM (≈ 257 µg/mL) | 13 µM | 13 µM | 13 | 1 | 0.1 |
| CCCCN1C(=O)[C@@H](Cc2ccccc2)NC(=O)[C@H](CC(C)C)NC(=O)[C@H](CCCN)NC(=O)[C@H]([C@@H](C)CC)NC(=O)c2cc(c(C)s2)C2=C(CCC2)c2cc(sc2C)C(=O)[C@H]2CCCN2C(=O)[C@H](CC(C)C)NC(=O)[C@H](CCCN)NC(=O)[C@H]([C@@H](C)CC)NC(=O)[C@@H]1CC(C)C | 12 µM (≈ 16.6 µg/mL) | 93 µM (≈ 128 µg/mL) | 4 µM | 3 µM | 0.3 | 0.8 |  |
| CC(C)[C@@H]1NC(=O)[C@H](CCCN)NC(=O)[C@H]([C@H](O)C(C)C)NC(=O)C2=CC3=C4CCCC4=C4C=C(S[C@]4(C)[C@@]3(C)S2)C(=O)[C@H]2CCCN2C(=O)[C@H](C(C)C)NC(=O)[C@H](CCCN)NC(=O)[C@H]([C@H](O)C(C)C)NC(=O)[C@@H]2CCCN2C(=O)[C@@H](Cc2ccccc2)NC1=O | 12 µM (≈ 15.8 µg/mL) | 195 µM (≈ 256 µg/mL) | 293 µM | 160 µM | 13.3 | 0.5 | 0.8 |
| Cc1sc2cc1C1=C(CCC1)c1cc(sc1C)C(=O)[C@H]1CCCN1C(=O)[C@H](Cc1ccc(O)cc1)NC(=O)[C@H](CCCN)NC(=O)[C@H](C(C)C)NC(=O)[C@@H]1CCCN1C(=O)[C@@H](Cc1ccccc1)NC(=O)[C@H](Cc1ccc(O)cc1)NC(=O)[C@H](CCCN)NC(=O)[C@H](C(C)C)NC2=O | 4 µM (≈ 5.52 µg/mL) | 92 µM (≈ 127 µg/mL) | 23 µM | 4 µM | 1 | 0.2 |  |
| Cc1sc2cc1C1=C(CCC1)c1cc(sc1C)C(=O)[C@H]1CCCN1C(=O)[C@H](C(C)C)NC(=O)[C@H](CCCN)NC(=O)[C@H](C(C)C)NC(=O)[C@@H]1CCCN1C(=O)[C@@H](Cc1ccccc1)NC(=O)[C@H](C(C)C)NC(=O)[C@H](CCCN)NC(=O)[C@H]([C@H](O)C(C)C)NC2=O | 2 µM (≈ 2.57 µg/mL) | 100 µM (≈ 128 µg/mL) | 25 µM | 56 µM | 28 | 2.2 | 0.6 |
| CC(C)[C@@H]1NC(=O)[C@H](CCCN)NC(=O)[C@H]([C@H](O)C(C)C)NC(=O)C2=CC3=C4CCCC4=C4C=C(S[C@]4(C)[C@@]3(C)S2)C(=O)[C@H]2CCCN2C(=O)[C@H](C(C)C)NC(=O)[C@H](CCCN)NC(=O)[C@H](C(C)C)NC(=O)[C@@H]2CCCN2C(=O)[C@@H](Cc2ccccc2)NC1=O | 13 µM (≈ 16.7 µg/mL) | 200 µM (≈ 257 µg/mL) | 300 µM | 351 µM | 27 | 1.2 | 1.8 |
| CC(C)[C@@H]1NC(=O)C2=CC3=C4CCCC4=C4C=C(S[C@]4(C)[C@@]3(C)S2)C(=O)[C@H]2CCCN2C(=O)[C@H]([C@H](O)C(C)C)NC(=O)[C@H](CCCN)NC(=O)[C@H](C(C)C)NC(=O)[C@@H]2CCCN2C(=O)[C@@H](Cc2ccccc2)NC(=O)[C@H](C(C)C)NC(=O)[C@H](CCCN)NC1=O | 25 µM (≈ 32.1 µg/mL) | 200 µM (≈ 257 µg/mL) | 300 µM | 200 µM | 8 | 0.7 | 1 |
| CC(C)[C@@H]1NC(=O)[C@H](CCCN)NC(=O)[C@H]([C@H](O)C(C)C)NC(=O)C2=CC3=C4CCCC4=C4C=C(S[C@]4(C)[C@@]3(C)S2)C(=O)[C@H]2CCCN2C(=O)[C@H](C(C)C)NC(=O)[C@H](CCCN)NC(=O)[C@H](C(C)C)NC(=O)[C@H](CCCn2cc(COCc3cn(CCC[C@H]4C(=O)N[C@@H](C(C)C)C(=O)N[C@@H](CCCN)C(=O)N[C@@H](C(C)C)C(=O)N5CCC[C@@H]5C(=O)C5=CC6=C7CCCC7=C7C(=CS[C@]7(C)[C@@]6(C)S5)C(=O)N[C@@H]([C@H](O)C(C)C)C(=O)N[C@@H](CCCN)C(=O)N[C@@H](C(C)C)C(=O)N[C@H](Cc5ccccc5)C(=O)N4C)nn3)nn2)N(C)C(=O)[C@@H](Cc2ccccc2)NC1=O | 6 µM (≈ 16.6 µg/mL) | 96 µM (≈ 266 µg/mL) | 48 µM | 10 µM | 1.7 | 0.2 | 0.1 |
| Cc1sc2cc1C1=C(CCC1)c1cc(sc1C)C(=O)[C@H]1CCCN1C(=O)[C@H](C(C)C)NC(=O)[C@H](CCCN)NC(=O)[C@H](C(C)C)NC(=O)[C@H](CCCn1cc(COCc3cn(CCC[C@H]4C(=O)N[C@@H](C(C)C)C(=O)N[C@@H](CCCN)C(=O)N[C@@H](C(C)C)C(=O)N5CCC[C@@H]5C(=O)c5cc(c(C)s5)C5=C(CCC5)c5cc(sc5C)C(=O)N[C@@H]([C@H](O)C(C)C)C(=O)N[C@@H](CCCN)C(=O)N[C@@H](C(C)C)C(=O)N[C@H](Cc5ccccc5)C(=O)N4C)nn3)nn1)N(C)C(=O)[C@@H](Cc1ccccc1)NC(=O)[C@H](C(C)C)NC(=O)[C@H](CCCN)NC(=O)[C@H]([C@H](O)C(C)C)NC2=O | 3 µM (≈ 8.32 µg/mL) | 48 µM (≈ 133 µg/mL) | 24 µM | 1 µM | 0.3 |  |  |
| Cc1sc2cc1C1=C(CCC1)c1cc(sc1C)C(=O)[C@H]1CCCN1C(=O)[C@H](CC(C)C)NC(=O)[C@H](CCCCN)NC(=O)[C@H](C(C)C)NC(=O)[C@H](CCCCN)NC(=O)[C@H](CC(C)C)NC(=O)[C@@H]1CCCN1C(=O)[C@@H](Cc1ccccc1)NC(=O)[C@H](C(C)C)NC(=O)[C@H](CCCCN)NC(=O)[C@H](CC(C)C)NC(=O)[C@H](CCCCN)NC(=O)[C@H](C(C)C)NC2=O | 9 µM (≈ 16 µg/mL) | 36 µM (≈ 64 µg/mL) | 5 µM | < 1 µM | 0.1 | 0.2 |  |
| Cc1sc2cc1C1=C(CCC1)c1cc(sc1C)C(=O)[C@H]1CCCN1C(=O)[C@H](C(C)C)NC(=O)[C@H](CCCN)NC(=O)[C@H](C(C)C)NC(=O)[C@@H]1CCCN1C(=O)[C@@H](Cc1ccccc1)NC(=O)[C@H](C(C)C)NC(=O)[C@H](CCCN)NC(=O)[C@H](CCCn1cc(COCc3cn(CCC[C@@H]4NC(=O)c5cc(c(C)s5)C5=C(CCC5)c5cc(sc5C)C(=O)[C@H]5CCCN5C(=O)[C@H](C(C)C)NC(=O)[C@H](CCCN)NC(=O)[C@H](C(C)C)NC(=O)[C@@H]5CCCN5C(=O)[C@@H](Cc5ccccc5)NC(=O)[C@H](C(C)C)NC(=O)[C@H](CCCN)NC4=O)nn3)nn1)NC2=O | 1 µM (≈ 2.68 µg/mL) | 23 µM (≈ 61.7 µg/mL) | 23 µM | 1 µM | 1 |  |  |
| Cc1sc2cc1C1=C(CCC1)c1cc(sc1C)C(=O)[C@H]1CCCN1C(=O)[C@H]([C@H](O)C(C)C)NC(=O)[C@H](CCCN)NC(=O)[C@H](C(C)C)NC(=O)[C@@H]1CCCN1C(=O)[C@@H](Cc1ccccc1)NC(=O)[C@H](C(C)C)NC(=O)[C@H](CCCN)NC(=O)[C@H](C(C)C)NC2=O | 2 µM (≈ 2.57 µg/mL) | 100 µM (≈ 128 µg/mL) | 31 µM | 39 µM | 25 | 1.3 | 0.4 |
| CC(C)C[C@@H]1NC(=O)[C@H](CCCN)NC(=O)[C@H](C(C)C)NC(=O)[C@@H]2CCCN2C(=O)[C@@H](Cc2ccccc2)NC(=O)[C@H](CC(C)C)NC(=O)[C@H](CCCN)NC(=O)[C@H](C(C)C)NC(=O)[C@@H]2CCCN2C(=O)[C@@H](Cc2ccccc2)NC1=O (cyclo(V[Orn]L[dF]PV[Orn]L[dF]P)) [listing 1 of 2 here] |  |  | 3.5 µM | 10.5 µM |  |  |  |
| CC(C)C[C@@H]1NC(=O)[C@H](CCCN)NC(=O)[C@H](C(C)C)NC(=O)[C@@H]2CCCN2C(=O)[C@@H](Cc2ccccc2)NC(=O)[C@H](CC(C)C)NC(=O)[C@H](CCCN)NC(=O)[C@H](C(C)C)NC(=O)[C@@H]2CCCN2C(=O)[C@@H](Cc2ccccc2)NC1=O (cyclo(V[Orn]L[dF]PV[Orn]L[dF]P)) [listing 2 of 2 here] | 1.8 µM (≈ 2.05 µg/mL) | 28 µM (≈ 32 µg/mL) |  |  |  |  |  |
